Laboratory results reported in publication PMC2793091 (Biochemistry, 2009).
Where two headings read alike, the source gives them in different places.

What was measured:
[1] = pH 10
VAChT = details: cited from earlier work
[2] = Solubility in binding buffers at different pH
[3] = tested on: postnuclear supernatant from cells not transfected with VAChT; assay type: binding, rat; details: five nM [3H]vesamicol
Procedure, shortened: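 Postnuclear supernatant (1500g, 10 min) from untransfected PC12^A123.7 cells, in sucrose/HEPES/DTT buffer pH 7.4. 20 μg protein mixed with iso-osmolal MES/HEPES/AMPSO pH buffer. Started with [³H]vesamicol in potassium tartrate/HEPES/DTT buffer; 10 min, 23°. pH measured just before filtration. Two portions filtered, washed with ice-cold buffer containing 5 μM (±)-vesamicol, scintillation-counted, averaged. Nonspecific binding measured with 5 μM (±)-vesamicol.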

[4] = titration of (±)-vesamicol absorbance at 263 nm; cited from earlier work
sigma 2 receptors = details: cited from earlier work
sigma 1 receptors = details: cited from earlier work

Nc1cccc2c1CC(N1CCC(c3ccccc3)CC1)C(O)C2 (racemic) [(±)-ABV, (±)-aminobenzovesamicol]
solubility [1]: soluble | potency relative to (±)-vesamicol (VAChT): about 1000 fold

(±)-trans-2-(4-phenylpiperidino)cyclohexanol [(±)-vesamicol]
solubility ([2]; 200 μM, pH 10 (data not shown)): not soluble | solubility ([2]; 1 mM, acidic and neutral pH): soluble

(−)-[^3H]trans-2-(4-phenylpiperidino)cyclohexanol [[^3H]vesamicol]
"specific-nonspecific" binding ([3]; high pH): ~ 0.4 pmol/mg | "specific-nonspecific" binding ([3]; low pH): essentially no | pKaves (protonated vesamicol) [4]: 9.0 ± 0.1

(−)-trans-2-(4-phenylpiperidino)cyclohexanol [(−)-vesamicol]
affinity relative to VAChT (sigma 2 receptors): only somewhat less than for VAChT | pKaves (protonated vesamicol) [4]: 9.0 ± 0.1 | affinity relative to VAChT (sigma 1 receptors): only somewhat less than for VAChT
